Measured values published in ChEMBL document CHEMBL1781898, “Orally active achiral N-hydroxyformamide inhibitors of ADAM-TS4 (aggrecanase-1) and ADAM-TS5 (aggrecanase-2) for the treatment of osteoarthritis” (Bioorg Med Chem Lett, 2011).

Columns and labels:
[1] = Half life in rat at 2 mg/kg, iv; type: ADME, organism-based; set-up: dose 2 mg/kg, route intravenous; settings: in vivo
Procedure, shortened: (§1)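 Rat iv PK: 2 mg/kg iv, n = 2 animals; clearance, half-life and Vdss determined.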

[2] = Half life in mouse; type: ADME, organism-based; settings: in vivo
[3] = Oral bioavailability in dog; type: ADME, organism-based, Canis lupus familiaris; settings: in vivo
[4] = Free drug level in human; type: ADME, organism-based; settings: in vivo
[5] = biological target: T1, A disintegrin and metalloproteinase with thrombospondin motifs 5 (Homo sapiens, UniProt Q9UNA0); test: Inhibition of ADAMTS-5 assessed as substrate cleavage after 16 hrs by fluorescence assay
T1 sequence (Q9UNA0 whole entry): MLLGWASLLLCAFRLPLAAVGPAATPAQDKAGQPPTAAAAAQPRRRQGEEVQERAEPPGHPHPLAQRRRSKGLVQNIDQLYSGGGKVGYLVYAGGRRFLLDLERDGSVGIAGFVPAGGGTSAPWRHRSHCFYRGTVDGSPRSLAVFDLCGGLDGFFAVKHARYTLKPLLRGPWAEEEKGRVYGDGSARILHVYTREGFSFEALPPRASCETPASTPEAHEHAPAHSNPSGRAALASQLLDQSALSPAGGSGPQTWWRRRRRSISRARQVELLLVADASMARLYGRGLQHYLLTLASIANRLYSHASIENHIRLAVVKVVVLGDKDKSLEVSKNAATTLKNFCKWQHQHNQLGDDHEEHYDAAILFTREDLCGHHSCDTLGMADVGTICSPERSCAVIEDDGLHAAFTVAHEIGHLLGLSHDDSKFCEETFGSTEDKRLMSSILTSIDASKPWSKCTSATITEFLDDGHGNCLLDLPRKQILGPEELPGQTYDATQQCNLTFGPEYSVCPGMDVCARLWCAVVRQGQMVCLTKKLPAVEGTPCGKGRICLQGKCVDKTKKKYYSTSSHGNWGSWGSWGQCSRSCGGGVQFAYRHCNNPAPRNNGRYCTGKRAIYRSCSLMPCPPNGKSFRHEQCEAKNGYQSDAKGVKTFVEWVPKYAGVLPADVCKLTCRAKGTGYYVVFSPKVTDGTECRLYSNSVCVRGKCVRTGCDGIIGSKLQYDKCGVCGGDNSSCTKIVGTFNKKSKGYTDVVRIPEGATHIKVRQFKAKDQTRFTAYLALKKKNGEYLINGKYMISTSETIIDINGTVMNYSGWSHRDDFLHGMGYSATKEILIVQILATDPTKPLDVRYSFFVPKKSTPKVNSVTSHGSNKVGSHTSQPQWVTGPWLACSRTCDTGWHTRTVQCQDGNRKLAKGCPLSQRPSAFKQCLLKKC
Procedure, shortened: (§2)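 Enzyme inhibition IC50s derived from at least six measurements, standard errors normally <5% within an assay; a standard compound run to keep assay-to-assay variability within twofold.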

[6] = Absolute bioavailability in rat; type: ADME, organism-based; settings: in vivo
[7] = Free drug level in dog; type: ADME, organism-based, Canis lupus familiaris; settings: in vivo
[8] = Half life in dog at 1 mg/kg, iv and 1 mg/kg, po; type: ADME, organism-based, Canis lupus familiaris; settings: in vivo
[9] = Apparent permeability across apical to basolateral side in human Caco2 cells at 10 uM; type: ADME, cell-based; settings: Caco-2
[10] = biological target: 72 kDa type IV collagenase (Homo sapiens, UniProt P08253); test: Inhibition of recombinant human MMP-2 assessed as substrate cleavage after 20 hrs by fluorescence assay; procedure, shortened: as §2
Chain of 72 kDa type IV collagenase (P08253 whole entry): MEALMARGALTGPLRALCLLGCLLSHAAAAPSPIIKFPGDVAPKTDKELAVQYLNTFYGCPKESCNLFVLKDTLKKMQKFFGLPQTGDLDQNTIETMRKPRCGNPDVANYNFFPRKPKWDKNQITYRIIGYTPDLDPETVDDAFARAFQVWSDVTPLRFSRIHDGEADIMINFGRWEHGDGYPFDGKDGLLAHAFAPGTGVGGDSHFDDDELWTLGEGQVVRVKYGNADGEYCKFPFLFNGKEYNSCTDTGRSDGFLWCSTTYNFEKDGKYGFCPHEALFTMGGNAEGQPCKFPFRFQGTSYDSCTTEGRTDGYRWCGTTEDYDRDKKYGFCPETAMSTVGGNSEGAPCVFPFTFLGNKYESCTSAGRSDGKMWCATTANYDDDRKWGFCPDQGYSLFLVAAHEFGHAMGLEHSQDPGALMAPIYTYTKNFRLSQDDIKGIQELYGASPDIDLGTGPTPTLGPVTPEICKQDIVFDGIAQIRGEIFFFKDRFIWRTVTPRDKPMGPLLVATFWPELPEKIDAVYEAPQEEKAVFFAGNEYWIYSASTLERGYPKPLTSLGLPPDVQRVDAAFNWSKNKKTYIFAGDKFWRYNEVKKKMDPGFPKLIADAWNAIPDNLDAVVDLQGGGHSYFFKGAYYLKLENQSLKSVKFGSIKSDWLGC

Cytochrome P450 2C19 = Cytochrome P450 2C19 (Homo sapiens, UniProt P33261); test: Inhibition of CYP2C19; type: ADME
Chain of Cytochrome P450 2C19 (P33261 whole entry, canonical isoform): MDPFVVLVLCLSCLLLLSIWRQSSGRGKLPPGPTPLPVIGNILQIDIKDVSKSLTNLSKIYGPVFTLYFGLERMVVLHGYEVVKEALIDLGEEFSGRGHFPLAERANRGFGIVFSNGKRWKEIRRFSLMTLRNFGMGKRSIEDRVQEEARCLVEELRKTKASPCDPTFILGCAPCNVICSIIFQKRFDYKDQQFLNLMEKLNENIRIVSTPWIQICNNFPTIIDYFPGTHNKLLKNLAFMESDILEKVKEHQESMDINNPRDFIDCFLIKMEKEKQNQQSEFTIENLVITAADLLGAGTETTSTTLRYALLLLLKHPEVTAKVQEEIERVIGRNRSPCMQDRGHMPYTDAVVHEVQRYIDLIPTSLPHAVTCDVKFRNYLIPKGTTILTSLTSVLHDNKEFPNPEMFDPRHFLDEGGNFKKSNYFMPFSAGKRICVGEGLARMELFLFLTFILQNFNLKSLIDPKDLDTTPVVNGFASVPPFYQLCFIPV
Procedure, shortened: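 Inhibition of cytochrome P450 isoforms 1A2, 2C9, 2C19, 2D6 and 3A4, reported as pIC50.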

[11] = Thermodynamic solubility of the compound in phosphate buffer at pH 7.4 after 24 hrs; type: physicochemical; settings: read-out: Therm_solubility
[12] = Absolute bioavailability in mouse; type: ADME, organism-based; settings: in vivo
[13] = Free drug level in rat; type: ADME, organism-based; settings: in vivo
[14] = Clearance in rat at 2 mg/kg, iv; type: ADME, organism-based; set-up: dose 2 mg/kg, route intravenous; settings: in vivo; procedure, shortened: as §1
[15] = biological target: T2, A disintegrin and metalloproteinase with thrombospondin motifs 4 (Homo sapiens, UniProt O75173); test: Inhibition of ADAMTS-4 assessed as substrate cleavage after 16 hrs by fluorescence assay; procedure, shortened: as §2
T2 sequence (O75173 whole entry): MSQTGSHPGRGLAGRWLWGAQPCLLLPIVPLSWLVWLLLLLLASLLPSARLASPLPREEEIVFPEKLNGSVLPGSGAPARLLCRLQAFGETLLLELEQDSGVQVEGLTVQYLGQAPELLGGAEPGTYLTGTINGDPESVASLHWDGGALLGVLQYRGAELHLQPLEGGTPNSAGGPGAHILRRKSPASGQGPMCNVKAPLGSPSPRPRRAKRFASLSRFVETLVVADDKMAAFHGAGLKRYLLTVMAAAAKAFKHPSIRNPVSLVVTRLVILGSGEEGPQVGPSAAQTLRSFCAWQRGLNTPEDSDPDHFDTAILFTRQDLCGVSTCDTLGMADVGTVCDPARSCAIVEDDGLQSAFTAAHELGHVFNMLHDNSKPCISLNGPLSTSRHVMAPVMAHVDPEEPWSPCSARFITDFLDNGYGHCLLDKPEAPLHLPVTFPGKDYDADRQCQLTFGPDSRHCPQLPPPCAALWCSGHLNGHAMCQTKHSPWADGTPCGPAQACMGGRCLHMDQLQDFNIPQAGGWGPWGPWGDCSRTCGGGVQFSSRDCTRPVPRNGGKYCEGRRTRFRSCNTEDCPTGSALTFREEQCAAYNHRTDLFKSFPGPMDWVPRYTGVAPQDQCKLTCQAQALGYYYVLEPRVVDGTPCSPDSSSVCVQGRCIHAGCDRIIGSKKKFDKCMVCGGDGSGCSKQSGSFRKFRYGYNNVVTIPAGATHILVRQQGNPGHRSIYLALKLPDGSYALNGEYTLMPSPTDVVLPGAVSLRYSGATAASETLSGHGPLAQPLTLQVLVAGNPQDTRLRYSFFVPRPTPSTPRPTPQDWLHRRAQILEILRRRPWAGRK

[16] = Volume of distribution at steady state in rat at 2 mg/kg, iv; type: ADME, organism-based; set-up: dose 2 mg/kg, route intravenous; settings: in vivo, read-out: Vdss; procedure, shortened: as §1
[17] = Clearance in rat at 2 mg/kg, iv and 3 to 10 mg/kg, po; type: ADME, organism-based; settings: in vivo

Cc1noc(C)c1CCC1CCN(S(=O)(=O)CC2(N(O)C=O)CCOCC2)CC1
half-life [1]: 8.9 h
half-life [2]: 2.6 h
bioavailability [3]: 52%
fraction unbound [4]: > 0.5
IC50 [5]: 860 nM
bioavailability [6]: 45%
fraction unbound [7]: > 0.5
half-life [8]: 19.1 h
Papp A→B at 10 µM [9]: 8.3 ×10⁻⁶ cm/s
IC50 [10]: > 23000 nM
inhibition (INH) (Cytochrome P450 2C19): Not Active
solubility thermodynamic at 24 h [11]: > 1000 µM
bioavailability [12]: 54%
fraction unbound [13]: > 0.5
clearance [14]: 24 mL/min/kg
IC50 [15]: 26 nM
Vd [16]: 3 L/kg
clearance [17]: 24 mL/min/kg
